{"source": "ChEMBL document CHEMBL3393048", "about": "“Discovery of potent cytotoxic ortho-aryl chalcones as new scaffold targeting tubulin and mitosis with affinity-based fluorescence” (J Med Chem, 2014)", "key": {"Tubulin (Homo sapiens) [1]": {"target": "T1, Tubulin (Homo sapiens) (UniProt P68371+Q9H4B7+P0DPH7+P68366+Q13509+Q71U36+P04350+Q3ZCM7+P07437+P68363+Q9BQE3+Q6PEY2+Q13885+Q9BVA1+Q9BUF5)", "experiment": "Binding affinity to tubulin (unknown origin) after 30 mins by fluorescence assay", "type": "protein-complex assay", "procedure,_shortened": "(§1)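 Intrinsic fluorescence on tubulin binding. Compounds were mixed with tubulin (4 μM or 8 μM) in general tubulin buffer and incubated 30 min. Readings were excitation 430/emission 510 nm or excitation 365/emission 465 nm, with kinetic reads from mixing. ΔF = stable emission minus tubulin-only fluorescence. Optimal wavelengths were set by wavelength scanning.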"}, "A549 [2]": {"tested_on": "A549", "experiment": "Induction of apoptosis in human A549 cells assessed as apoptotic cells after 48 hrs by Annexin V-FITC/propidium iodide staining-based flow cytometry", "type": "functional, cell-based"}, "A549 [3]": {"tested_on": "A549", "experiment": "Induction of apoptosis in human A549 cells assessed as late apoptotic cells at 0.5 uM after 48 hrs by Annexin V-FITC/propidium iodide staining-based flow cytometry (reference value: 0.10%)", "type": "functional"}, "Tubulin (Homo sapiens) [4]": {"target": "T1, Tubulin (Homo sapiens)", "experiment": "Binding affinity to tubulin (unknown origin) at 4 uM by fluorescence assay", "type": "protein-complex assay", "settings": "TDE = time-dependent effect", "procedure,_shortened": "as §1"}, "A549 [5]": {"tested_on": "A549", "experiment": "Cell cycle arrest in human A549 cells assessed as accumulation at G2/M phase at 7.81 to 250 nM after 24 hrs by Hoechst 33342 staining-based ArrayScanVTI analysis", "type": "functional", "procedure,_shortened": "(§2)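 A549 cells were seeded at 5000/well, cultured overnight, then treated 24 h over a 7.81–250 concentration series. Cells were fixed in prewarmed paraformaldehyde 10 min, permeabilized with Triton X-100, and nuclei stained with Hoechst 33342. Imaging was by ArrayScan VTI high-content analysis. Phase percentage = cells within a gated fluorescence intensity / total cells counted.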"}, "[6]": {"experiment": "Drug resistance index, ratio of IC50 for vincristine-resistant human HCT8 cells to IC50 for human HCT8 cells", "type": "functional, HCT-8", "procedure,_shortened": "(§3)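 Drug resistance index = IC50 in the resistant line / IC50 in its parental line. […] Pairs: A549/CDDP vs A549, MCF-7/DOX vs MCF-7, A2780/TAX vs A2780, HCT-8/VCT vs HCT-8.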"}, "MCF7 [7]": {"tested_on": "MCF7", "experiment": "Drug resistance index, ratio of IC50 for doxorubicin-resistant human MCF7 cells to IC50 for human MCF7 cells", "type": "functional", "procedure,_shortened": "as §3"}, "A549 [8]": {"tested_on": "A549", "experiment": "Antiproliferative activity against cis-platinum-resistant human A549 cells after 48 hrs by SRB method", "type": "functional, cell-based", "settings": "A549, 48 h", "procedure,_shortened": "(§4)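 SRB assay. Cells in DMEM high glucose with 10% FBS were seeded at 5000/well and grown 24 h; a day-0 plate was fixed at that point. Compounds were added in triplicate for 48 h. Cells were fixed with TCA at 4 °C for 1 h, stained with 0.4% SRB, and the dye was solubilized in 10 mM Tris pH 10.4. OD was read at 515 nm with day-0 OD subtracted. IC50 came from nonlinear regression of dose–response curves from at least two independent experiments.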"}, "[9]": {"experiment": "Antiproliferative activity against vincristine-resistant human HCT8 cells after 48 hrs by SRB method", "type": "functional, cell-based", "settings": "HCT-8, 48 h", "procedure,_shortened": "as §4"}, "A549 [10]": {"tested_on": "A549", "experiment": "Induction of apoptosis in human A549 cells assessed as total apoptotic cells at 0.25 uM after 48 hrs by Annexin V-FITC/propidium iodide staining-based flow cytometry", "type": "functional"}, "A549 [11]": {"tested_on": "A549", "experiment": "Induction of apoptosis in human A549 cells assessed as early apoptotic cells at 1 uM after 48 hrs by Annexin V-FITC/propidium iodide staining-based flow cytometry (reference value: 0.47%)", "type": "functional"}, "HepG2": {"tested_on": "HepG2", "experiment": "Antiproliferative activity against human HepG2 cells after 48 hrs by SRB method", "type": "functional, cell-based", "settings": "HepG2, 48 h", "procedure,_shortened": "(§5)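 SRB assay. Cells in DMEM high glucose with 10% FBS were seeded at 5000/well and grown 24 h; a day-0 plate was fixed at that point. Compounds were added in triplicate for 48 h. IC50 came from nonlinear regression of dose–response curves from at least two independent experiments.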"}, "A549 [12]": {"tested_on": "A549", "experiment": "Induction of apoptosis in human A549 cells assessed as total apoptotic cells at 0.5 uM after 48 hrs by Annexin V-FITC/propidium iodide staining-based flow cytometry", "type": "functional"}, "A549 [13]": {"tested_on": "A549", "experiment": "Induction of apoptosis in human A549 cells assessed as necrotic cells at 1 uM after 48 hrs by Annexin V-FITC/propidium iodide staining-based flow cytometry (reference value: 0.06%)", "type": "functional"}, "A549 [14]": {"tested_on": "A549", "experiment": "Induction of apoptosis in human A549 cells assessed as viable cells at 0.5 uM after 48 hrs by Annexin V-FITC/propidium iodide staining-based flow cytometry (reference value: 99.37%)", "type": "functional", "settings": "A549, 48 h, read-out: Activity"}, "A549 [15]": {"tested_on": "A549", "experiment": "Induction of apoptosis in human A549 cells assessed as viable cells at 0.25 uM after 48 hrs by Annexin V-FITC/propidium iodide staining-based flow cytometry (reference value: 99.37%)", "type": "functional", "settings": "A549, 48 h, read-out: Activity"}, "A2780 [16]": {"tested_on": "A2780", "experiment": "Antiproliferative activity against taxol-resistant human A2780 cells after 48 hrs by SRB method", "type": "functional, cell-based", "settings": "A2780, 48 h", "procedure,_shortened": "as §5"}, "A549 [17]": {"tested_on": "A549", "experiment": "Induction of apoptosis in human A549 cells assessed as total apoptotic cells at 1 uM after 48 hrs by Annexin V-FITC/propidium iodide staining-based flow cytometry", "type": "functional"}, "MCF7 [18]": {"tested_on": "MCF7", "experiment": "Antiproliferative activity against doxorubicin-resistant human MCF7 cells after 48 hrs by SRB method", "type": "functional, cell-based", "settings": "MCF7, 48 h", "procedure,_shortened": "as §5"}, "A549 [19]": {"tested_on": "A549", "experiment": "Cell cycle arrest in human A549 cells assessed as accumulation at G2/M phase at 62.5 nM after 24 hrs by Hoechst 33342 staining-based ArrayScanVTI analysis", "type": "functional", "procedure,_shortened": "as §2"}, "Tubulin (Homo sapiens) [20]": {"target": "T1, Tubulin (Homo sapiens)", "experiment": "Binding affinity to tubulin (unknown origin) at 4 uM after 30 mins by fluorescence assay", "type": "protein-complex assay", "procedure,_shortened": "as §1"}, "A2780 [21]": {"tested_on": "A2780", "experiment": "Drug resistance index, ratio of IC50 for taxol-resistant human A2780 cells to IC50 for human A2780 cells", "type": "functional", "procedure,_shortened": "as §3"}, "MCF7 [22]": {"tested_on": "MCF7", "experiment": "Antiproliferative activity against human MCF7 cells after 48 hrs by SRB method", "type": "functional, cell-based", "settings": "MCF7, 48 h", "procedure,_shortened": "as §5"}, "A549 [23]": {"tested_on": "A549", "experiment": "Induction of apoptosis in human A549 cells assessed as necrotic cells at 0.5 uM after 48 hrs by Annexin V-FITC/propidium iodide staining-based flow cytometry (reference value: 0.06%)", "type": "functional"}, "A549 [24]": {"tested_on": "A549", "experiment": "Induction of apoptosis in human A549 cells assessed as total apoptotic cells at 0.75 uM after 48 hrs by Annexin V-FITC/propidium iodide staining-based flow cytometry", "type": "functional"}, "A549 [25]": {"tested_on": "A549", "experiment": "Antiproliferative activity against human A549 cells after 48 hrs by SRB method", "type": "functional, cell-based", "settings": "A549, 48 h", "procedure,_shortened": "as §4"}, "A549 [26]": {"tested_on": "A549", "experiment": "Induction of apoptosis in human A549 cells assessed as necrotic cells at 0.75 uM after 48 hrs by Annexin V-FITC/propidium iodide staining-based flow cytometry (reference value: 0.06%)", "type": "functional"}, "A549 [27]": {"tested_on": "A549", "experiment": "Induction of apoptosis in human A549 cells assessed as late apoptotic cells at 0.25 uM after 48 hrs by Annexin V-FITC/propidium iodide staining-based flow cytometry (reference value: 0.10%)", "type": "functional"}, "A549 [28]": {"tested_on": "A549", "experiment": "Induction of apoptosis in human A549 cells assessed as early apoptotic cells at 0.75 uM after 48 hrs by Annexin V-FITC/propidium iodide staining-based flow cytometry (reference value: 0.47%)", "type": "functional"}, "[29]": {"experiment": "Antiproliferative activity against human HCT8 cells after 48 hrs by SRB method", "type": "functional, cell-based", "settings": "HCT-8, 48 h", "procedure,_shortened": "as §5"}, "SW480": {"tested_on": "SW480", "experiment": "Antiproliferative activity against human SW480 cells after 48 hrs by SRB method", "type": "functional, cell-based", "settings": "SW480, 48 h", "procedure,_shortened": "as §5"}}, "note": "The source made the active and inactive calls. The calls are words filed in the database; no cut-off is given here.", "data": [{"compound": "CN(C)c1ccc(/C=C/C(=O)c2ccccc2-c2ccc(F)cc2)cc1", "values": [{"measurement": "Activity", "setting": "Tubulin (Homo sapiens) [1]", "value": "Dose-dependent effect"}, {"measurement": "Activity", "setting": "A549 [2]", "value": "Dose-dependent effect"}, {"measurement": "Activity", "setting": "A549 [3]", "value": 41.85, "unit": "%"}, {"measurement": "Activity", "setting": "Tubulin (Homo sapiens) [4]", "value": "tde"}, {"measurement": "Activity", "setting": "A549 [5]", "value": "Active"}, {"measurement": "Ratio IC50", "setting": "[6]", "value": 0.72}, {"measurement": "Ratio IC50", "setting": "MCF7 [7]", "value": 0.68}, {"measurement": "IC50", "setting": "A549 [8]", "value": 110, "unit": "nM"}, {"measurement": "IC50", "setting": "[9]", "value": 96, "unit": "nM"}, {"measurement": "Activity", "setting": "A549 [10]", "value": 69.1, "unit": "%"}, {"measurement": "Activity", "setting": "A549 [11]", "value": 41.02, "unit": "%"}, {"measurement": "IC50", "setting": "HepG2", "value": 47, "unit": "nM"}, {"measurement": "Activity", "setting": "A549 [12]", "value": 75.71, "unit": "%"}, {"measurement": "Activity", "setting": "A549 [13]", "value": 7.91, "unit": "%"}, {"measurement": "viability at 0.5 µM", "setting": "A549 [14]", "value": 12.3, "unit": "%"}, {"measurement": "viability at 0.25 µM", "setting": "A549 [15]", "value": 25.9, "unit": "%"}, {"measurement": "IC50", "setting": "A2780 [16]", "value": 49, "unit": "nM"}, {"measurement": "Activity", "setting": "A549 [17]", "value": 83.88, "unit": "%"}, {"measurement": "IC50", "setting": "MCF7 [18]", "value": 45, "unit": "nM"}, {"measurement": "Activity", "setting": "A549 [19]", "value": "Active"}, {"measurement": "Activity", "setting": "Tubulin (Homo sapiens) [20]", "value": "Active"}, {"measurement": "Ratio IC50", "setting": "A2780 [21]", "value": 0.52}, {"measurement": "IC50", "setting": "MCF7 [22]", "value": 230, "unit": "nM"}, {"measurement": "Activity", "setting": "A549 [23]", "value": 11.95, "unit": "%"}, {"measurement": "Activity", "setting": "A549 [24]", "value": 82.06, "unit": "%"}, {"measurement": "IC50", "setting": "A549 [25]", "value": 73, "unit": "nM"}, {"measurement": "Activity", "setting": "A549 [26]", "value": 9.38, "unit": "%"}, {"measurement": "Activity", "setting": "A549 [27]", "value": 34.43, "unit": "%"}, {"measurement": "Activity", "setting": "A549 [28]", "value": 36.61, "unit": "%"}, {"measurement": "IC50", "setting": "[29]", "value": 130, "unit": "nM"}, {"measurement": "IC50", "setting": "SW480", "value": 41, "unit": "nM"}]}]}
